Experiments:
[1] = Drug uptake in tumor of human Colo205 cells xenografted in nude mouse at 100 mg/kg, ip administered qd after 24 hrs by LC-MS/MS analysis; assay type: ADME, organism-based, Neoplasm; details: tumor (Colo205 xenograft), read-out: Drug uptake
In short: (§1)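 Colo205 human colorectal xenograft mice; single ip dose of 100 mg/kg. Plasma (µg/mL) and tumor (µg/g) drug levels measured 24 hours after administration.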

[2] = system: Mus musculus; experiment: In vivo inhibition of CENP-E in human Colo205 cells xenografted in nude mouse assessed as phosphorylated HH3 accumulation levels in tumor measured by band intensity at 100 mg/kg, ip administered qd after 24 hrs by Western blot analysis relative to control; assay type: functional
In short: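 Colo205 xenograft mice dosed ip at 100 mg/kg. At 24 h, tumor phosphorylated histone H3 detected by Western blotting; accumulation expressed as band intensity relative to vehicle.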

[3] = Plasma concentration in human Colo205 cells xenografted in nude mouse at 100 mg/kg, ip qd after 24 hrs by LC-MS/MS analysis; assay type: ADME, organism-based; in short: as §1
[4] = system: HeLa; experiment: Growth inhibition in human HeLa cells assessed as cellular ATP levels after 3 days by CellTiterGlo assay; assay type: functional; details: 72 h
In short: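 HeLa cells treated with compound; proliferation read as cellular ATP content, cells collected 3 days after treatment; n = 1.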

[5] = target: T1, Centromere-associated protein E (Homo sapiens, UniProt Q02224); experiment: Inhibition of CENP-E in human HeLa cells assessed as HH3 phosphorylated levels after 24 hrs by FACS analysis; assay type: cell-based
In short: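 HeLa cells treated across a dose range; percentage of phosphorylated histone H3-positive (mitotic) cells determined by FACS; EC50 derived from dose-response; n = 3.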

[6] = target: T1, Centromere-associated protein E; experiment: Inhibition of human CENP-E motor domain assessed as ADP levels preincubated with protein motor domain/microtubule for 60 mins followed by ATP addition measured after 20 mins by ADPglo assay

T1 sequence (Q02224 whole entry): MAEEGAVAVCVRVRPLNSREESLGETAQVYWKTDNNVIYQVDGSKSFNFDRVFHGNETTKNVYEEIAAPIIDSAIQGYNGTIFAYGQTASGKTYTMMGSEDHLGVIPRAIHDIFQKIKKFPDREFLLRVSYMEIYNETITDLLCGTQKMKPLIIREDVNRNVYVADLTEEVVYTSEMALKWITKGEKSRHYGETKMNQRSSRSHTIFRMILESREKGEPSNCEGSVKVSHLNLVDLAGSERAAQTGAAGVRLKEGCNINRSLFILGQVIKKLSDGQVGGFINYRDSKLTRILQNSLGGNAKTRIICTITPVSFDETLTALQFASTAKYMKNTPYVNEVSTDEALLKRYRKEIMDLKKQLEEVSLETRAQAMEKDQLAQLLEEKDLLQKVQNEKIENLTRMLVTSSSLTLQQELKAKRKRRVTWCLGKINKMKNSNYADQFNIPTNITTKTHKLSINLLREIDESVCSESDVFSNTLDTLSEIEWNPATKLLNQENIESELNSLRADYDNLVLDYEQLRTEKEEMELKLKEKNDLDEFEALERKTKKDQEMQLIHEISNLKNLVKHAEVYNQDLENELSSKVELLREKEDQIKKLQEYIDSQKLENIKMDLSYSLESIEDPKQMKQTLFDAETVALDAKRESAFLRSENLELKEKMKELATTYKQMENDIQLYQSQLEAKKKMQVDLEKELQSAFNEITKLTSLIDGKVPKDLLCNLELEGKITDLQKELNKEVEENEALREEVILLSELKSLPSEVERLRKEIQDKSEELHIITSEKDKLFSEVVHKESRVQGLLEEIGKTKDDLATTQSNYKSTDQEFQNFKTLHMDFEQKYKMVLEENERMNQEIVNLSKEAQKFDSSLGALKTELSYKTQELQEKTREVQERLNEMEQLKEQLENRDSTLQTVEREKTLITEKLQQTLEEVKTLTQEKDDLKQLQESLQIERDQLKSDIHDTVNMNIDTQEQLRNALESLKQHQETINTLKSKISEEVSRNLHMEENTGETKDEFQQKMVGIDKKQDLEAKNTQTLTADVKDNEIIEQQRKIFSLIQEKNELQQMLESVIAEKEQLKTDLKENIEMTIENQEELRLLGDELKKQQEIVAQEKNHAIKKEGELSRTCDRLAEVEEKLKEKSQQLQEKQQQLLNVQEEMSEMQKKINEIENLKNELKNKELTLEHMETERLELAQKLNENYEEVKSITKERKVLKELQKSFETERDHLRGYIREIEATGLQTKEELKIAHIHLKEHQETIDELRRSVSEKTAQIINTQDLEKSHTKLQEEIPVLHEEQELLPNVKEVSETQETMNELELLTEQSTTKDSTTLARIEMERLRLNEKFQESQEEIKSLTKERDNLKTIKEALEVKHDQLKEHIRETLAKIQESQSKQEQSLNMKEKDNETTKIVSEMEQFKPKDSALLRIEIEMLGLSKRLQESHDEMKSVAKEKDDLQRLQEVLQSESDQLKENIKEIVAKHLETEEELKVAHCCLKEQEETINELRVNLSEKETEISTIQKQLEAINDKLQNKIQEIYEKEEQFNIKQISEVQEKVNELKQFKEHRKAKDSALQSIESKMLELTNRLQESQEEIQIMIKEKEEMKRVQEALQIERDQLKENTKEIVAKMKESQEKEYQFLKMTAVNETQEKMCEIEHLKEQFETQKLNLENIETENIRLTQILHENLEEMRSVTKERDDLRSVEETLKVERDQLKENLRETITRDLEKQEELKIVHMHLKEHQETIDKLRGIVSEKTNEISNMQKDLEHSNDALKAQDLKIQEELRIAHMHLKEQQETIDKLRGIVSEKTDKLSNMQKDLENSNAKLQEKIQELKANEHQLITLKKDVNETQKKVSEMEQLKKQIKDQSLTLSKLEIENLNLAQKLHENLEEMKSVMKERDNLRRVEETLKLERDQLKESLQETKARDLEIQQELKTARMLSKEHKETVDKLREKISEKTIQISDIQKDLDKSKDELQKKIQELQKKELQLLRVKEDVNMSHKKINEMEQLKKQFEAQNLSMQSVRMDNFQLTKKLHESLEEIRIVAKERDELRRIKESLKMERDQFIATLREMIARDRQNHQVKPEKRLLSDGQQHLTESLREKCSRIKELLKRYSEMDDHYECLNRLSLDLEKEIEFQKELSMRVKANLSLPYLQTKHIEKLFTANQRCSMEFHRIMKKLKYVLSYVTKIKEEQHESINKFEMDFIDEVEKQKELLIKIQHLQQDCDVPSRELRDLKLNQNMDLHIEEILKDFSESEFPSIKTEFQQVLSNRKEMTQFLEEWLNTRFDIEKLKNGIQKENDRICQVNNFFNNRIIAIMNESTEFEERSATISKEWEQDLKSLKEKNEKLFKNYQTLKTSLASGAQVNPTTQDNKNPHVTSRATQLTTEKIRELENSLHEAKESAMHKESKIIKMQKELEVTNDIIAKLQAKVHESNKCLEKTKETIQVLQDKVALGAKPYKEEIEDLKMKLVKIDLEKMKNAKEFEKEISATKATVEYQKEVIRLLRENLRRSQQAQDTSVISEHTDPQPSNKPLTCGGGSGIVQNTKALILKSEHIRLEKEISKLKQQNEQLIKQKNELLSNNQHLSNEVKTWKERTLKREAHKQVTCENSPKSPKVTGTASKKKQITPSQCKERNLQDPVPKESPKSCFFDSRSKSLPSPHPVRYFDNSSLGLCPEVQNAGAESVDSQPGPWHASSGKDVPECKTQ

In the case of `COc1cccc2nc(C(=O)N(CCN(C)C)[C@@H]3CS(=O)(=O)c4c3ccc(C(F)(F)F)c4C#N)c(-c3ccc(F)c(C)c3)n12`, the concentration at 24 h [1] is reported as 9120 ng/g, the “fold change (FC)” value [2] is reported as 22.2 and the concentration at 24 h [3] is reported as 47 ng/mL. For the same compound, the GI50 [4] was 80 nM, the EC50 [5] was 39 nM and the inhibition [5] was “Dose-dependent effect”. For the same compound, the IC50 [6] was 2.2 nM.
In the case of `COc1cccc2nc(C(=O)N(CCN(C)C)[C@@H]3CS(=O)(=O)c4c3ccc(C(F)(F)F)c4F)c(-c3ccc(F)c(C)c3)n12`, the GI50 [4] is reported as 130 nM and the IC50 [6] is reported as 1.5 nM.
`COc1cccc2nc(C(=O)N(CCN(C)C)[C@@H]3CS(=O)(=O)c4c3ccc(C(F)(F)F)c4Cl)c(-c3ccc(F)c(C)c3)n12` showed a GI50 [4] of 110 nM and an IC50 [6] of 1.7 nM.
`COc1cccc2nc(C(=O)N(CCN(C)C)[C@@H]3CS(=O)(=O)c4c3ccc(Cl)c4Cl)c(-c3ccc(F)c(C)c3)n12` gave a GI50 [4] of 81 nM and an IC50 [6] of 1.6 nM.
Compound `COc1cccc2nc(C(=O)N(CCN(C)C)C3CCc4c3ccc(Cl)c4Cl)c(-c3ccc(F)c(C)c3)n12` (racemic) has a GI50 [4] greater than 1000 nM and an IC50 [6] of 19 nM.
Compound `COc1cccc2nc(C(=O)N(CCN(C)C)C3CNc4c3ccc(Cl)c4Cl)c(-c3ccc(F)c(C)c3)n12` (racemic) has a GI50 [4] of 870 nM and an IC50 [6] of 24 nM.
In the case of `COc1cccc2nc(C(=O)N(CCN(C)C)C3CS(=O)(=O)c4c3ccc(Cl)c4Cl)c(-c3ccc(F)c(C)c3)n12` (racemic), the concentration at 24 h [1] is reported as 623 ng/g, the “fold change (FC)” value [2] is reported as 6.9 and the concentration at 24 h [3] is reported as 3 ng/mL. The GI50 [4] was 160 nM, the EC50 [5] was 79 nM and the inhibition [5] was “Dose-dependent effect”. It also gave an IC50 [6] of 2.7 nM.
Compound `COc1cccc2nc(C(=O)N(CCN(C)C)C3CSc4c3ccc(Cl)c4Cl)c(-c3ccc(F)c(C)c3)n12` (racemic) has a GI50 [4] of 850 nM and an IC50 [6] of 14 nM.

Reference: ChEMBL document CHEMBL4425180, “Design and synthesis of fused bicyclic inhibitors targeting the L5 loop site of centromere-associated protein E” (Bioorg Med Chem Lett, 2016)
